An excerpt weighted towards active compounds, which were near 3.1% of everything screened.
OX1R antag-1: antagonists of human orexin 1 receptor; O43613; CHO/OX1R cells, Fluo-8 calcium fluorescence, orexin A; inhibition, % at 5 µM; 330,000 compounds, 0.43% hits;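 active = inhibition above its plate's threshold, mean inhibition of all tested compounds on the plate plus 3 SD, cut at about 37% in these data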;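 also: 0% = orexin A challenge wells and 100% = SB-334867-A antagonist wells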
Target sequence (O43613 whole entry, looked up): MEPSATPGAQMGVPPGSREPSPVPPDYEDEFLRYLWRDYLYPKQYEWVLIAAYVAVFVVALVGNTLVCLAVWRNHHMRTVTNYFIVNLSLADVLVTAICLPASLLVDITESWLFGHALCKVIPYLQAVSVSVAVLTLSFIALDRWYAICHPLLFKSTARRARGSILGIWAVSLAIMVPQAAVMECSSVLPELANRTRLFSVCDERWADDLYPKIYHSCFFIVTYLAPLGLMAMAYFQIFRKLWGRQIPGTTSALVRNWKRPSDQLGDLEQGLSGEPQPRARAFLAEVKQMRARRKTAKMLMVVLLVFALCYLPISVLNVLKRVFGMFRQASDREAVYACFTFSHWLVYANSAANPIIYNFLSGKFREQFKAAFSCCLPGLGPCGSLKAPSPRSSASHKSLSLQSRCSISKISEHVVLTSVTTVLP
OX1R antag-2: antagonists of human orexin 1 receptor (OX1R); O43613; OX1R-expressing cells, FRET antagonist read-out; inhibition, % at 6.6 µM; 330,000 compounds, 1.8% hits; in the data active = inhibition mostly above about 38%, no sharp cut-off; inactive = mostly below about 40%;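 also: 0% = agonist challenge alone and 100% = reference antagonist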
CHO parental Ca: counter-screen: ATP calcium response change in parental CHO cells. inhibition, % at 5.6 µM. parental CHO-K1, ATP-induced calcium, Fluo-8 fluorescence. 330,000 compounds, 0.63% hits;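 active = inhibition above that plate's mean sample inhibition plus 3 SD, cut at about 26% in these data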;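 also: 0% = ATP-challenged DMSO wells and 100% = DMSO wells without ATP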
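Material – parental CHO cells · Reagent – ATP stimulus · Compound – single nominal dose of 5.6 µM per compound · Detection – Fluo-8 fluorescence · Read-out basis – percent inhibition of calcium signal · Controls – ATP-challenged DMSO wells low, unchallenged DMSO wells high · Repeats – no replicates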
GalR3 antagonist: human GalR3 antagonism. O60755. HEK293 GalR3-CNG cAMP membrane potential fluorescence; galR3 body fused to GalR1 C-terminus. inhibition, % at 3 µM. 360,000 compounds, 0.44% hits;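 active = inhibition above the screen-wide average plus 3 SD, cut at about 13% in these data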;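 also: forskolin and galanin both at EC90 stimulate the cells; cAMP rise reported by CNG channel membrane potential dye signal; 0% = forskolin plus galanin with DMSO and 100% = forskolin alone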
GPR7 antag: antagonists of human GPR7 (neuropeptides B/W receptor 1). AID 1861. 290,000 compounds, 1.1% hits. GPR7-expressing cells, fluorescence antagonist assay. inhibition, % at 4.4 µM. P48145; in the data active = inhibition above about 16%, passing the limit was not always enough;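 also: cells stimulated with the agonist NPW; 0% = agonist with vehicle and 100% = vehicle without agonist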
GalR3 conf: GalR3 (human) antagonism, confirmation. HEK293 GalR3 CNG cAMP biosensor, membrane potential fluorescence; galR3 fused to GalR1 carboxy tail; challenged with forskolin and galanin at EC90. inhibition, % at 3 µM. 1,600 compounds, 59% hits. shares compounds with GalR3 antagonist;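 active = inhibition above the primary screen's cutoff, the mean inhibition of all screened compounds plus 3 SD, cut at about 13% in these data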;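 also: 0% = forskolin plus galanin and 100% = forskolin alone with DMSO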
HEK-CNG parental: acts as nonspecific agonist in parental HEK-CNG cells; shares compounds with GalR3 antagonist; HEK293-CNG parental cells, cAMP membrane potential fluorescence; normalised: DMSO wells 0%, forskolin wells 100%; 1,600 compounds, 10% hits; activation, % at 3 µM; in the data active = activation above about 1.3%
Active calls of the source: *; nt = no result given.

SMILES	OX1R antag-1	OX1R antag-2	CHO parental Ca	GalR3 antagonist	GPR7 antag	GalR3 conf	HEK-CNG parental
COc1ccccc1NC(=O)CSC1=NC(=O)C(Cc2ccccc2)C(=O)N1 (stereo not drawn)	1	12	0	13*	1	-3	0
COc1cc(OC)cc(-c2c(C#Cc3ccsc3)c3cc(-c4ccc(C(N)=O)cc4)ccc3n2C)c1	-7	10	-21	nt	nt	4	0
COc1ccc(OC)c(CCNC(=O)Cn2nc(C)c3c(C)n(-c4ccc(C)cc4)nc3c2=O)c1	-19	13	-22	33*	-4	98*	0
CCc1ccc(OC)c(S(=O)(=O)Nc2ccc(Cc3ccncc3)cc2)c1	-3	42	48*	46*	4	8	0
CC(Sc1nc(N)c2c3c(sc2n1)CSC(C)(C)C3)C(=O)Nc1ccccc1 (stereo not drawn)	-14	11	-21	54*	-4	45*	0
CCc1nnc(NC(=O)c2nc3nc(C)cc(C)n3n2)s1	-2	5	-9	13*	-7	0	0
O=C(O)c1ccc(NC(=S)NC(=O)c2ccc(-c3ccc(Br)cc3)o2)cc1	-2	15	6	13*	-7	-19	1.7*
COc1ccc(CCN2C(=O)CSC2=Nc2ccc(C(C)C)cc2)cc1OC	20	4	29*	84*	5	96*	0
CCOCCCNC(=S)N1CCN(Cc2ccc3c(c2)OCO3)CC1	-16	14	8	15*	-10	1	0
Cc1cc(/C=C2/SC(=S)N(c3cccc(Cl)c3)C2=O)c(C)n1-c1cccnc1	53*	71*	46*	90*	-3	15*	0
CCCCN(C=O)c1c(CC)nc2c(OCc3ccccc3C)cccn12	nt	nt	nt	-6	nt	nt	nt
c1ccc(-c2nc3ccccc3o2)nc1	-2	8	-5	-2	0	nt	nt
O=C(CCC(=O)c1cccs1)OCC(=O)c1ccc(Cl)s1	-1	22	-9	nt	-4	1	0
COC(=O)[C@]12C[C@H](CC(=O)NCc3ccccc3)C(=O)N(Cc3ccccc3)C1=C[C@H](C(C)(C)C)O[C@@H]2C	nt	nt	nt	-7	nt	nt	nt
Cc1ccc([C@H]2C(C(=O)O)=CC[C@@H](c3ccc(Cl)cc3)N2S(=O)(=O)c2ccccc2C)cc1	21	31	-12	nt	nt	nt	nt
Cc1cc(C(=O)CSc2nc(N)cc(=O)[nH]2)c(C)n1-c1ccc(OC(F)F)cc1	19	20	38*	14*	-4	98*	0
O=C(NCc1cccnc1)c1ccc(COc2ccc(Cl)cc2Cl)o1	-18	16	-10	-4	-3	nt	nt
COc1ccccc1Nc1ccc(NC(=O)c2cccc([N+](=O)[O-])c2C)cc1	-3	7	-8	14*	7	6	-1
COCC1CCCN(C(=O)c2cc(COc3ccc4ncccc4c3)on2)C1 (stereo not drawn)	18	27	54*	100*	11	125*	0
COc1cc(OC)nc(Nc2nc(C(N)Cc3ccc(Cl)cc3)cs2)n1 (stereo not drawn)	nt	nt	nt	-5	nt	nt	nt
Nc1nonc1-n1nnc(C(=O)N/N=C/c2ccccn2)c1-c1ccccc1	nt	nt	nt	-4	-12	nt	nt
O=C(Nc1ccc(Cl)c(S(=O)(=O)N2CCOCC2)c1)c1ccncc1	-15	3	-7	43*	nt	7	0
N#Cc1c(N)[nH]c(C(=O)c2ccccc2)c1-c1ccc(Cl)cc1	nt	nt	nt	-7	nt	nt	nt
COc1ccc(CNC(=O)c2cc(S(=O)(=O)N3CCCCC3)ccc2N2CCOCC2)cc1OC	nt	nt	nt	-8	nt	nt	nt
CCCc1ccccc1OCCNC(=O)c1cc(=O)n(C)c(=O)n1C	-25	5	-12	16*	-8	5	0
SMILES	OX1R antag-1	OX1R antag-2	CHO parental Ca	GalR3 antagonist	GPR7 antag	GalR3 conf	HEK-CNG parental
Cc1cc(NC(=O)CSc2nc(C(C)(C)C)nc3ccccc23)no1	-24	24	-20	-4	-5	nt	nt
COc1ccc(S(=O)(=O)NCc2ccco2)cc1-c1nnc2c3ccccc3c(C)nn12	-12	15	-13	28*	-2	15*	1
CCCOC(=O)CCCC[C@H]1SC[C@@H](NC(=O)OC)[C@H]1NC(=O)OC	-18	-2	0	14*	-3	5	0
Cc1cc(C)c(S(=O)(=O)N(C)CC(=O)N2CCCC2)c(C)c1	nt	nt	nt	-3	nt	nt	nt
CCOc1cc(CNc2ccc3c(c2)OCCO3)cc(Br)c1OC	-15	14	-16	nt	2	0	1
c1ccc(-c2nc3ccccc3[nH]2)nc1	-6	11	-7	-3	-3	nt	nt
Cn1c(SCC(=O)NC2CC2)nnc1-c1cccs1	-7	6	-2	14*	-13	7	0
Cc1cc(NC(=O)CSc2nnc(-c3ccco3)o2)no1	-7	1	-7	nt	-19	-5	0
CN(C(=O)Nc1ccccc1)C1CCS(=O)(=O)C1 (stereo not drawn)	-5	5	-2	1	-2	nt	nt
COc1ccccc1Cc1c(-c2ccco2)nc2ccc(Cl)cn12	nt	nt	nt	28*	nt	18*	0
COc1ccc(C2C3=C(CC(C)(C)CC3=O)Nc3cc4c(cc32)OCO4)cc1 (stereo not drawn)	-21	7	-8	-3	-3	nt	nt
COC(=O)c1cc2c(c3c4ccccc4n(S(=O)(=O)c4ccc(C)cc4)c13)C(=O)N(CC(C)C)C2	nt	nt	nt	-3	nt	nt	nt
COc1ccc(C2=Nn3c(nnc3C3CCCCC3)SC2)cc1OC	-9	21	-17	49*	-28	48*	1
C=C1[C@H]2O[C@H]2[C@@H](OC(C)=O)[C@@]2(C)[C@@H](OC(C)=O)C[C@@H](OC(C)=O)[C@@](C)(O)[C@@H]2[C@@H](OC(C)=O)[C@@]2(O)[C@@H](C)C(=O)O[C@H]2[C@H]1Cl	nt	nt	nt	1	nt	nt	nt
Cc1cc2c(c(=O)o1)[C@@]1(C(=O)N(C)c3c(Br)cccc31)C1=C(CCCC1=O)O2	nt	nt	nt	-5	nt	nt	nt
COc1ccccc1-c1cc(C(F)(F)F)nc(S(=O)(=O)CCCC(=O)Nc2cccnc2Cl)n1	nt	nt	nt	22*	-3	22*	0

Bioassay records: PubChem BioAssay, The Scripps Research Institute Molecular Screening Center
